Measurements reported in ChEMBL document CHEMBL1152638, “Natural product leads for drug discovery: isolation, synthesis and biological evaluation of 6-cyano-5-methoxyindolo[2,3-a]carbazole based ligands as antibacterial agents” (Bioorg Med Chem, 2009).
≈ marks a conversion by molar mass, not a printed value. Where a name gives a salt, the structure may show the parent alone.

What was measured:
[1] = tested on: Mycobacterium tuberculosis; experiment: Antitubercular activity against Mycobacterium tuberculosis H37Rv after 16 to 24 hrs by microplate alamar blue assay; format: functional
In short: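 H37Rv (ATCC 27294) in Middlebrook 7H12; twofold dilutions from 12.8 mM DMSO stocks, final 128 to 0.5 μM; 1 × 10^5 cfu/mL inoculum, aerobic 37 °C. Day 7: Tween 80 plus Alamar Blue added, then 16–24 h more. Fluorescence ex 530/em 590 nm; MIC is lowest concentration giving ≥90% reduction versus bacteria-only controls; rifampin, isoniazid positive controls.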

Bacillus anthracis = experiment: Antibacterial activity against Bacillus anthracis deltaANR after 14 hrs by microplate alamar blue assay; format: functional
[2] = Cytotoxicity against human KB cells; format: cell-based; conditions: read-out: MIC
Human alphaherpesvirus 2 = experiment: Antiviral activity against HSV2 infected in mink lung cells assessed as reduction in viral titer at 1 ug/ml; format: functional; set-up: scale not given: the % may be the effect or the level left
[3] = Cytotoxicity against human LoVo cells; format: cell-based; conditions: read-out: MIC

SMILES	MIC [1] [µM]	MIC (Bacillus anthracis) [µM]	MCC [2] [µg/mL]	Activity (Human alphaherpesvirus 2) [%]	MCC [3] [µg/mL]
COc1c(C#N)c2c3ccccc3[nH]c2c2c1c1ccccc1n2Cc1ccccc1	44.1 (≈ 17.7 µg/mL)	> 200			
COc1c(C#N)c2c3ccccc3[nH]c2c2c1c1ccccc1n2C	> 128	> 200	5	95	5
NNC(=O)c1ccncc1 [ISONIAZID]	0.6 (≈ 0.0823 µg/mL)				
COc1c(C#N)c2c3ccccc3n(C)c2c2[nH]c3ccccc3c12	> 128	> 200			
COc1c(C#N)c2c3ccccc3n(C)c2c2c1c1ccccc1n2C	> 128	> 200			
CO[C@H]1/C=C/O[C@@]2(C)Oc3c(C)c(O)c4c(O)c(c(/C=N/N5CCN(C)CC5)c(O)c4c3C2=O)NC(=O)/C(C)=C\C=C\[C@H](C)[C@H](O)[C@@H](C)[C@@H](O)[C@@H](C)[C@H](OC(C)=O)[C@@H]1C [RIFAMPIN]	0.1 (≈ 0.0823 µg/mL)				
N#Cc1c(O)c2c3ccccc3[nH]c2c2[nH]c3ccccc3c12	15 (≈ 4.46 µg/mL)	1.6 (≈ 0.476 µg/mL)			
COc1c(C#N)c2c3ccccc3[nH]c2c2[nH]c3ccccc3c12	> 128	6.3 (≈ 1.96 µg/mL)			
COc1c(C(N)=O)c2c3ccccc3[nH]c2c2c1c1ccccc1n2C	> 128				
N#Cc1c(O)c2c3ccccc3n(Cc3ccccc3)c2c2[nH]c3ccccc3c12	60.6 (≈ 23.5 µg/mL)	1.6 (≈ 0.62 µg/mL)			
CN[C@@H]1C[C@H]2O[C@@](C)([C@@H]1OC)n1c3ccccc3c3c4c(c5c6ccccc6n2c5c31)C(=O)NC4 [STAUROSPORINE]	14.7 (≈ 6.86 µg/mL)	128 (≈ 59.7 µg/mL)			
O=C(O)c1cn(C2CC2)c2cc(N3CCNCC3)c(F)cc2c1=O [CIPROFLOXACIN HYDROCHLORIDE]		0.1			
Cn1c2ccccc2c2c(O)c(C#N)c3c4ccccc4[nH]c3c21	56.6 (≈ 17.6 µg/mL)	6.3 (≈ 1.96 µg/mL)			
